Here are results for 24 molecules from ChEMBL document CHEMBL1140391, “8-Substituted 3,4-dihydroquinolinones as a novel scaffold for atypical antipsychotic activity” (Bioorg Med Chem Lett, 2005).

Broadly, the Ki is a dissociation constant, usually derived from enzyme kinetics or from competition with a known ligand. High values mean weaker binding, low ones tighter binding.

The target in one experiment is D(2) dopamine receptor (Homo sapiens, UniProt P14416). Nature of the experiment: Binding affinity against Dopamine receptor D2 expressed in CHO cells. Type of experiment: cell-based. The method, boiled down: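 Radioligand binding with [³H]spiperone on membranes of CHO cells expressing human DA D₂ receptors. Membranes and radioligand were incubated 120 min with or without varying compound concentrations. Haloperidol at high concentration defined nonspecific binding. Bound label was separated by vacuum filtration and counted by liquid scintillation. IC₅₀ was fitted by nonlinear regression and converted to Ki with Cheng–Prusoff.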

For experiment [1], the target named is 5-hydroxytryptamine receptor 2A (Homo sapiens, UniProt P28223). Description: Binding affinity for 5-hydroxytryptamine 2A receptor expressed in 3T3 cells. It is filed as cell-based. The procedure, abridged:
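[³H]Ketanserin displacement on membranes of Swiss 3T3 cells expressing human 5-HT2A receptors. Incubation was 120 min across varying compound concentrations. Nonspecific binding came from high unlabeled ketanserin. Bound and free label were separated by vacuum filtration, and bound label was quantified by liquid scintillation. Percent inhibition of specific binding was fitted by nonlinear regression to give IC₅₀, then converted to Ki with Cheng–Prusoff.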

Sequence of 5-hydroxytryptamine receptor 2A (P28223 whole entry): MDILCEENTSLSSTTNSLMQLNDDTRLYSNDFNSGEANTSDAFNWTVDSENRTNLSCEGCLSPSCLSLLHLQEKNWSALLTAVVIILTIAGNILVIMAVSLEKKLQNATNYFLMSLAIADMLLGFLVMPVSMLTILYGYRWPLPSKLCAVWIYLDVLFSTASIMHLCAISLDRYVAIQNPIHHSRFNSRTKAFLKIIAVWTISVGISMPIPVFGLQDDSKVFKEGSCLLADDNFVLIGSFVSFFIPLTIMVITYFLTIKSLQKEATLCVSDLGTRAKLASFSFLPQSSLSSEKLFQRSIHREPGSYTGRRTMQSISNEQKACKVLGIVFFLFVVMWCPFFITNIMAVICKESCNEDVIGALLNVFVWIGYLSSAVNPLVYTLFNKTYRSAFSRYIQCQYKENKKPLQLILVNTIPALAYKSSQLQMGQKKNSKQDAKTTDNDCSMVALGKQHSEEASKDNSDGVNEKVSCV
Sequence of D(2) dopamine receptor (P14416 whole entry): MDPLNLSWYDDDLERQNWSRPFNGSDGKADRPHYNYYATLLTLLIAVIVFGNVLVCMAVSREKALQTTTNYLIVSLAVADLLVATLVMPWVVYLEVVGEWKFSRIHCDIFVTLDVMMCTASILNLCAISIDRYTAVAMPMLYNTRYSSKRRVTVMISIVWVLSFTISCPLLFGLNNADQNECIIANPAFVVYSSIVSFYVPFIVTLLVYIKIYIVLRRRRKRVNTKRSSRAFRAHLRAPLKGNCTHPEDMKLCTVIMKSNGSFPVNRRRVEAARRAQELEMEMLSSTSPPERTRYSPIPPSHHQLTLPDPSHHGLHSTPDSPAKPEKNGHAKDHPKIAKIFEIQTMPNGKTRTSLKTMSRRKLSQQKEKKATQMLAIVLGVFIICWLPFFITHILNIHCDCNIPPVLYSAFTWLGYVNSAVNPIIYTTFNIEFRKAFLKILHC

Take `O=C1CCc2cccc(CCN3CCN(c4nsc5ccccc45)CC3)c2N1`: the Ki at D(2) dopamine receptor is above 100 nM; in experiment [1] it was 0.28 nM.
Take `CC1Cc2cccc(CCN3CCN(c4nsc5ccccc45)CC3)c2NC1=O` (configuration not stated): the Ki worked out at 73 nM at D(2) dopamine receptor and 1.06 nM in experiment [1].
For `CC1CC(=O)Nc2c(CCN3CCN(c4nsc5ccccc45)CC3)cccc21` (configuration not stated), in that order: 21 nM and 0.22 nM.
As for `CC(=O)N1CCC(C)c2cccc(CCN3CCN(c4nsc5ccccc45)CC3)c21` (configuration not stated), the Ki was found to be 17 nM at D(2) dopamine receptor and 0.3 nM in experiment [1].
On to `CC(=O)N1CCC(C)c2cc(F)cc(CCN3CCN(c4nsc5ccccc45)CC3)c21` (configuration not stated), for which the results for the Ki (on D(2) dopamine receptor; in experiment [1]) were 18 nM and 0.44 nM, respectively.
Turning to `Cc1ccc(CCN2CCN(c3nsc4ccccc34)CC2)c2c1C(C)CC(=O)N2` (configuration not stated), the Ki was found to be 11 nM at D(2) dopamine receptor and 0.13 nM in experiment [1].
For `CC1(C)CCNc2c(CCN3CCN(c4nsc5ccccc45)CC3)cccc21`, in that order: 59 nM and 0.18 nM.
Turning to `CC1CCN(C(=O)c2ccccc2)c2c(CCN3CCN(c4nsc5ccccc45)CC3)cccc21` (configuration not stated), the inhibitory constant (Ki) at D(2) dopamine receptor is 16 nM; in experiment [1], 0.61 nM.
For `COc1cccc(CC(=O)N2CCC(C)c3cccc(CCN4CCN(c5nsc6ccccc56)CC4)c32)c1` (configuration not stated), in that order: 4 nM and 1.07 nM.
On to `CC(=O)N1CCC(C)c2c(C)ccc(CCN3CCN(c4nsc5ccccc45)CC3)c21` (configuration not stated), for which the inhibitory constant (Ki) at D(2) dopamine receptor came to 12 nM; in experiment [1] it was 0.75 nM.
As to `CC1(C)CCNc2c(CCN3CCN(c4nsc5ccccc45)CC3)cc(F)cc21`, the values for the Ki (at D(2) dopamine receptor; in experiment [1]) were 55 nM and 0.28 nM, respectively.
Take `CC1CC(=O)Nc2c(CCN3CCN(c4n[s+]([O-])c5ccccc45)CC3)cc(F)cc21` (configuration not stated): the figures for the inhibition constant Ki (on D(2) dopamine receptor; in experiment [1]) were 92 nM and 2.23 nM, respectively.
In the case of `CC1CCN(C(=O)C2CCCCC2)c2c(CCN3CCN(c4nsc5ccccc45)CC3)cccc21` (configuration not stated), the inhibitory constant (Ki) at D(2) dopamine receptor amounted to 25 nM; in experiment [1], 0.59 nM.
For the molecule `CC1CC(=O)Nc2c(CCN3CCN(c4noc5ccccc45)CC3)cccc21` (configuration not stated), the inhibition constant (Ki) is above 100 nM at D(2) dopamine receptor and 190 nM in experiment [1].
The like results for `Cc1cc(CCN2CCN(c3noc4ccccc34)CC2)c2c(c1)C(C)CC(=O)N2` (configuration not stated) were, in that order, 35 nM and 0.28 nM.
The like results for `CC1CC(=O)N(C)c2c(CCN3CCN(c4nsc5ccccc45)CC3)cccc21` (configuration not stated) were, in that order, 81 nM and 0.17 nM.
For `CC(=O)N1CCC(C)c2cc(F)cc(CCN3CCN(c4noc5ccccc45)CC3)c21` (configuration not stated), in that order: 29 nM and 0.29 nM.
In experiment [1], `O=C1CC(c2ccccc2)c2cccc(CCN3CCN(c4nsc5ccccc45)CC3)c2N1` (configuration not stated) gave an inhibition constant (Ki) of 0.18 nM.
Take `CC1CC(=O)Nc2c(CCN3CCN(c4nsc5ccccc45)CC3)cc(F)cc21` (configuration not stated): the Ki on D(2) dopamine receptor came out at 15 nM; in experiment [1], 0.17 nM.
For `CC1CC(=O)Nc2c(CCN3CCN(c4noc5ccccc45)CC3)cc(F)cc21` (configuration not stated), in that order: above 100 nM and 0.28 nM.
For `CC(=O)N1CCC(C)c2cc(Cl)cc(CCN3CCN(c4nsc5ccccc45)CC3)c21` (configuration not stated), in that order: above 50 nM and 0.31 nM.
Consider `CC(=O)N1CCC(C)c2c(C)ccc(CCN3CCN(c4noc5ccccc45)CC3)c21` (configuration not stated), for which the inhibition constant Ki came out at 17 nM at D(2) dopamine receptor and 0.32 nM in experiment [1].
The like results for `CC1CC(=O)Nc2c(CCN3CCN(c4nsc5ccccc45)CC3)cc(Cl)cc21` (configuration not stated) were, in that order, above 100 nM and 0.05 nM.
As for `CC(=O)N1CCC(c2ccccc2)c2cccc(CCN3CCN(c4nsc5ccccc45)CC3)c21` (configuration not stated), the Ki on D(2) dopamine receptor was 12 nM; in experiment [1], 2.15 nM.
